Measured values reported in ChEMBL document CHEMBL3124767, “Synthesis, biological evaluation and molecular modelling studies of 4-anilinoquinazoline derivatives as protein kinase inhibitors” (Bioorg Med Chem, 2014).

Legend:
[1] = molecular target: Dual specificity protein kinase CLK1 (Homo sapiens, UniProt P49759); test: Inhibition of human recombinant GST-fused CLK1 expressed in Escherichia coli using GRSRSRSRSRSR as substrate
How it was run: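 GST-tagged human CLK1 made in E. coli. Buffer A (MgCl2, EGTA, DTT, 25 mM Tris-HCl pH 7.5, heparin) with 0.15 mg BSA/mL, RS peptide substrate at 1 µg/assay, 15 µM final ATP. Run 30 min at 30 °C in triplicate. Activity is given as % of the no-inhibitor maximum after blank subtraction. Compounds screened at 10 µM; IC50 from dose-response curves (usually 0.01–10 µM).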

[2] = molecular target: Glycogen synthase kinase-3 (Sus scrofa, UniProt B2LUN4+I6LNT8); test: Inhibition of GSK3 alpha/beta in pig brain using YRRAAVPPSPSLSRHSSPHQpSEDEEE as substrate by scintillation counting in presence of [gamma-33P]ATP
How it was run: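 Native GSK-3α/β from porcine brain, run in triplicate in buffer A (10 mM MgCl2, 1 mM EGTA, 1 mM DTT, 25 mM Tris–HCl pH 7.5, 50 µg heparin/mL) with GS-1 peptide substrate and 15 µM [γ-33P]ATP final, 30 min at 30 °C; spotted on P81 phosphocellulose, acid-washed, counted. Single 10 µM screen, then dose–response (usually 0.01–10 µM) for IC50; blank-subtracted, % of uninhibited activity.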

[3] = molecular target: Dual specificity tyrosine-phosphorylation-regulated kinase 1A (Rattus norvegicus, UniProt Q63470); test: Inhibition of rat recombinant GST-fused DYRK1A expressed in Escherichia coli using KKISGRLSPIMTEQ as substrate by scintillation counting in presence of [gamma-33P]ATP
[4] = Inhibition of CK1 delta/epsilon in pig brain using RRKHAAIGpSAYSITA as substrate by scintillation counting in presence of [gamma-33P]ATP; design: species or system Sus scrofa
[5] = molecular target: Cyclin-dependent kinase 5/CDK5 activator 1 (Homo sapiens, UniProt Q00535); test: inhibition of human recombinant CDK5/p25 using histone H1 as substrate by scintillation counting in presence of [gamma-33P]ATP; assay type: protein-complex assay
Sequence of Cyclin-dependent kinase 5/CDK5 activator 1 (Q00535 whole entry): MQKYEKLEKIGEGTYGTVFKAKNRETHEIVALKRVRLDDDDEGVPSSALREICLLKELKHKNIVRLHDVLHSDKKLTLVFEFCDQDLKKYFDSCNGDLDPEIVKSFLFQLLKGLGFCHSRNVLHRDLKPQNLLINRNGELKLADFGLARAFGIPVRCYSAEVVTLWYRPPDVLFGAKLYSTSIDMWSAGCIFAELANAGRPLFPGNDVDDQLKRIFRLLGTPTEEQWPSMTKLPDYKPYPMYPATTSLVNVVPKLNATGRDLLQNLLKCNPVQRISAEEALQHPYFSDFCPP
Sequence of Cyclin-dependent kinase 5/CDK5 activator 1 (Q15078 whole entry, further chain): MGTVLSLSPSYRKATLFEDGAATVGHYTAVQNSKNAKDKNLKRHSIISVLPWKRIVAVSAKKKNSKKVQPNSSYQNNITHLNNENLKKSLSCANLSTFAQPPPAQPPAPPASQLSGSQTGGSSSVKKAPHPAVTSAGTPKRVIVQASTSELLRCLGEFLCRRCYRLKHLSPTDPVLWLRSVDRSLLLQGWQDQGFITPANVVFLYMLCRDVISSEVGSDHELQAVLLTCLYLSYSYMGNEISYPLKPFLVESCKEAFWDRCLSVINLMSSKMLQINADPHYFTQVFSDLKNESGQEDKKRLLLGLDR
How it was run: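 Human recombinant CDK5/p25 in buffer A (Tris-HCl pH 7.5, MgCl2, EGTA, DTT, heparin) with 1 mg/mL histone H1 and 15 µM [γ-33P]ATP. Run 30 min at 30 °C in triplicate. P81 filter binding, phosphoric acid washes, scintillation counting. Activity is % of maximal after blank subtraction. Compounds screened at 10 µM; IC50 from dose-response curves.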

Sequence of Dual specificity protein kinase CLK1 (P49759 whole entry, the tested form may be a part): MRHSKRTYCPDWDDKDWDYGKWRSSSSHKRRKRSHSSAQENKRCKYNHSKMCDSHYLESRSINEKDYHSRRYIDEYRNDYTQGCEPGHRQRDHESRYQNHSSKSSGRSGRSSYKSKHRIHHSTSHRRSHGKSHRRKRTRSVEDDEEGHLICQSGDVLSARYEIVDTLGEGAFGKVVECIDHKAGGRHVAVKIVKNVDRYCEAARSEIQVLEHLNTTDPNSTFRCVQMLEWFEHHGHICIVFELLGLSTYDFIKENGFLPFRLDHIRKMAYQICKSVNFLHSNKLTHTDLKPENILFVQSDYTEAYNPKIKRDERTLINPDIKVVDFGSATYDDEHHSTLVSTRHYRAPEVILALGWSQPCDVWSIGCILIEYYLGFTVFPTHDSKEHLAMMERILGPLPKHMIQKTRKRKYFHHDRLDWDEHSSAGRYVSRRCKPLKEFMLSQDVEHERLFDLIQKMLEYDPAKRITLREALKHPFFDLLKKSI

| SMILES | IC50 [1] | IC50 [2] | IC50 [3] | IC50 [4] | IC50 [5] |
| --- | --- | --- | --- | --- | --- |
| COc1cc2ncnc(Nc3ccc(NC(C)=O)cc3)c2cc1OC | > 10 µM | > 10 µM | > 10 µM | > 10 µM | > 10 µM |
| COc1cc2ncnc(Nc3ccc(OC(F)(F)F)cc3)c2cc1OC | > 10 µM | > 10 µM | > 10 µM | > 10 µM | > 10 µM |
| COc1ccc(Nc2ncnc3cc(OC)c(OC)cc23)cc1OC | 1.5 µM | 3 µM | ≥ 10 µM | > 10 µM | > 10 µM |
| O=C1Nc2cc(Br)ccc2/C1=C1/Nc2ccccc2/C1=N\O [6BIO] | 2.1 µM |  |  |  |  |
| COc1cc2ncnc(Nc3ccc(C)c(C)c3)c2cc1OC | > 10 µM | > 10 µM | > 10 µM | > 10 µM | > 10 µM |
| COc1cc2ncnc(Nc3ccc(C(F)(F)F)cc3)c2cc1OC | > 10 µM | > 10 µM | > 10 µM | > 10 µM | > 10 µM |
| COc1cc2ncnc(Nc3cccc(C(F)(F)F)c3)c2cc1OC | > 10 µM | > 10 µM | > 10 µM | > 10 µM | > 10 µM |
| COc1cc2ncnc(Nc3ccccc3)c2cc1OC | ≥ 10 µM | > 10 µM | > 10 µM | > 10 µM | > 10 µM |
| COc1ccc(Nc2ncnc3cc(OC)c(OC)cc23)cc1 | > 10 µM | > 10 µM | > 10 µM | > 10 µM | > 10 µM |
| COc1cc2ncnc(Nc3ccc(C(C)=O)cc3)c2cc1OC | ≥ 10 µM | > 10 µM | > 10 µM | > 10 µM | > 10 µM |
| COc1cc2ncnc(Nc3ccc(F)c(Cl)c3)c2cc1OC | 7.6 µM | > 10 µM | > 10 µM | > 10 µM | > 10 µM |
